Converted amounts (≈) assume the structure as drawn.
Tests used:
[1] = Half-life period for the compound was determined in rats at 50 mg/kg dose; assay type: ADME, organism-based; parameters: dose 50 mg/kg; details: rat, in vivo
[2] = Plasma concentration for the compound was determined in rats at 50 mg/kg dose; assay type: ADME, organism-based; parameters: dose 50 mg/kg; details: rat
Procedure, shortened: (§1)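 Pharmacokinetics were measured in SD rats given 50mg/kg, reporting Cmax, Tmax, T1/2 and AUC.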

[3] = Time for maximum plasma concentration reached by compound was determined in rats at 50 mg/kg dose; assay type: ADME, organism-based; parameters: dose 50 mg/kg; details: rat; procedure, shortened: as §1
[4] = Maximum plasma concentration reached by compound was determined in rats at 50 mg/kg dose; assay type: ADME, organism-based; parameters: dose 50 mg/kg; details: rat; procedure, shortened: as §1
Enterococcus sp. = assay: In vitro antibacterial activity against the Ofloxacin Resistant Enterococcus knothe 101; assay type: functional
Procedure, shortened: (§2)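 MICs by agar dilution following National Committee for Clinical Laboratory Standards recommendations; all strains obtained from Hoechst.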

Enterobacter cloacae = assay: In vitro antibacterial activity against the Enterobacter cloacae 1321 E; assay type: functional
Escherichia coli [5] = assay: In vitro antibacterial activity against the Escherichia coli 078; assay type: functional
HepG2 = assay: Cytotoxicity was determined for the compound in HepG2 cell line; assay type: functional, cell-based; details: Homo sapiens
Klebsiella = assay: In vitro antibacterial activity against the Ofloxacin Resistant Klebsiella species 30-92; assay type: functional; procedure, shortened: as §2
Pseudomonas aeruginosa [6] = assay: In vitro antibacterial activity against the Ofloxacin Resistant Pseudomonas aeruginosa 279II; assay type: functional; procedure, shortened: as §2
Pseudomonas aeruginosa [7] = assay: In vitro antibacterial activity against the Pseudomonas aeruginosa 1592E; assay type: functional
Pseudomonas aeruginosa [8] = assay: In vitro antibacterial activity against the Pseudomonas aeruginosa 1771M; assay type: functional
Salmonella typhimurium = assay: In vitro antibacterial activity against the Salmonella Typhimurium; assay type: functional, Salmonella enterica subsp. enterica serovar Typhimurium; details: Salmonella enterica
[9] = test system: Staphylococcus epidermidis; assay: In vitro antibacterial activity against the Ofloxacin Resistant Staphylococcus epidermidis 291; assay type: functional; procedure, shortened: as §2
[10] = test system: Staphylococcus epidermidis; assay: In vitro antibacterial activity against the Ofloxacin Resistant Staphylococcus epidermidis 319; assay type: functional; procedure, shortened: as §2
Staphylococcus aureus [11] = assay: In vitro antibacterial activity against the Ofloxacin Resistant Staphylococcus aureus 179; assay type: functional; procedure, shortened: as §2
Staphylococcus aureus [12] = assay: In vitro antibacterial activity against the Ofloxacin Resistant Staphylococcus aureus 293; assay type: functional; procedure, shortened: as §2
Staphylococcus aureus [13] = assay: In vitro antibacterial activity against the Ofloxacin Resistant Staphylococcus aureus 303; assay type: functional; procedure, shortened: as §2
Staphylococcus aureus [14] = assay: In vitro antibacterial activity against the Methicillin-Resistant Staphylococcus aureus (MRSA) 690 E; assay type: functional; procedure, shortened: as §2
Staphylococcus aureus [15] = assay: In vitro antibacterial activity against the Methicillin-Resistant Staphylococcus aureus (MRSA) 692 E; assay type: functional; procedure, shortened: as §2
Staphylococcus aureus [16] = assay: In vitro antibacterial activity against the Methicillin-Resistant Staphylococcus aureus (MRSA) 697 E; assay type: functional; procedure, shortened: as §2
Staphylococcus aureus [17] = assay: In vitro antibacterial activity against the Methicillin-Resistant Staphylococcus aureus (MRSA) 701 E; assay type: functional; procedure, shortened: as §2
Staphylococcus aureus [18] = assay: In vitro antibacterial activity against the Methicillin-Resistant Staphylococcus aureus (MRSA) 705 E; assay type: functional; procedure, shortened: as §2
Staphylococcus aureus [19] = assay: In vitro antibacterial activity against the Methicillin-Resistant Staphylococcus aureus (MRSA) 707 E; assay type: functional; procedure, shortened: as §2
Staphylococcus aureus [20] = assay: In vitro antibacterial activity against the Staphylococcus aureus SG511; assay type: functional
Streptococcus pyogenes [21] = assay: In vitro antibacterial activity against the Streptococcus pyogenes 308A; assay type: functional
Streptococcus pyogenes [22] = assay: In vitro antibacterial activity against the Streptococcus pyogenes 77A; assay type: functional
V79-4 = assay: Cytotoxicity was determined for the compound in V79-4 cell line; assay type: functional, cell-based; details: Cricetulus griseus
Escherichia coli [23] = assay: In vitro antibacterial activity against the Escherichia coli DC 2; assay type: functional
Staphylococcus aureus [24] = assay: In vitro antibacterial activity against the Staphylococcus aureus 285; assay type: functional

SMILES	MIC (Enterococcus sp.) [µg/mL]	MIC (Enterobacter cloacae) [µg/mL]	MIC (Escherichia coli [5]) [µg/mL]	IC50 (HepG2) [µg/mL]	MIC (Klebsiella) [µg/mL]	MIC (Pseudomonas aeruginosa [7]) [µg/mL]	MIC (Pseudomonas aeruginosa [8]) [µg/mL]	MIC (Salmonella typhimurium) [µg/mL]	MIC [9] [µg/mL]	MIC [10] [µg/mL]	MIC (Staphylococcus aureus [11]) [µg/mL]	MIC (Staphylococcus aureus [12]) [µg/mL]	MIC (Staphylococcus aureus [13]) [µg/mL]	MIC (Staphylococcus aureus [14]) [µg/mL]	MIC (Staphylococcus aureus [15]) [µg/mL]	MIC (Staphylococcus aureus [20]) [µg/mL]	MIC (Streptococcus pyogenes [21]) [µg/mL]	MIC (Streptococcus pyogenes [22]) [µg/mL]	MIC (Escherichia coli [23]) [µg/mL]	MIC (Staphylococcus aureus [24]) [µg/mL]	also measured
CO/N=C1\CN(c2c(F)c(N)c3c(=O)c(C(=O)O)cn(C4CC4)c3c2F)C[C@]1(C)CN.Cl	0.013	< 0.002	< 0.002	11.6	0.781	0.391	0.195	< 0.002	0.049	0.025	0.013	0.013	0.013	< 0.002	< 0.002	< 0.002	0.004	< 0.002	< 0.002	–	half-life [1]: 6.94 h; AUC [2]: 68800 ng·h/mL; Tmax [3]: 1 h; Cmax [4]: 6670 ng/mL; MIC (Pseudomonas aeruginosa [6]): 3.12 µg/mL; MIC (Staphylococcus aureus [16]): < 0.002 µg/mL; MIC (Staphylococcus aureus [17]): < 0.002 µg/mL; MIC (Staphylococcus aureus [18]): < 0.002 µg/mL; MIC (Staphylococcus aureus [19]): < 0.002 µg/mL; IC50 (V79-4): 0.21 µg/mL
CO/N=C1\CN(c2c(F)c(N)c3c(=O)c(C(=O)O)cn(C4CC4)c3c2F)C[C@@]1(C)CN.Cl	0.195	< 0.002	0.004	–	1.56	0.391	0.195	< 0.002	0.391	0.781	0.195	0.195	0.195	0.004	0.004	< 0.002	0.049	0.013	0.013	0.004	MIC (Pseudomonas aeruginosa [6]): 3.12 µg/mL; MIC (Staphylococcus aureus [16]): 0.004 µg/mL; MIC (Staphylococcus aureus [17]): 0.007 µg/mL; MIC (Staphylococcus aureus [18]): 0.007 µg/mL
CO/N=C1\CN(c2cc3c(cc2F)c(=O)c(C(=O)O)cn3C2CC2)CC1(C)CN.Cl (stereo not drawn)	–	0.013	0.013	–	–	0.781	0.391	0.013	–	–	–	–	–	–	–	0.007	0.098	0.013	0.025	0.013	–
CO/N=C1\CN(c2c(F)cc3c(=O)c(C(=O)O)cn(C4CC4)c3c2F)CC1(C)CN.Cl (stereo not drawn)	–	0.013	0.025	–	–	1.56	0.781	0.025	–	–	–	–	–	–	–	0.013	0.098	0.025	0.049	0.013	–
O=C(O)c1cn(C2CC2)c2cc(N3CCNCC3)c(F)cc2c1=O [CIPROFLOXACIN]	0.781 (≈ 2.36 µM)	–	–	37.5 (≈ 113 µM)	1.56 (≈ 4.72 µM)	0.195 (≈ 0.589 µM)	0.098 (≈ 0.296 µM)	–	50 (≈ 151 µM)	100 (≈ 302 µM)	12.5 (≈ 37.7 µM)	12.5 (≈ 37.7 µM)	12.5 (≈ 37.7 µM)	0.391 (≈ 1.18 µM)	0.391 (≈ 1.18 µM)	0.195 (≈ 0.589 µM)	3.12 (≈ 9.43 µM)	0.391 (≈ 1.18 µM)	0.098 (≈ 0.296 µM)	0.781 (≈ 2.36 µM)	AUC [2]: 12700 ng·h/mL; Tmax [3]: 0.5 h; MIC (Staphylococcus aureus [16]): 0.391 µg/mL (≈ 1.18 µM); MIC (Staphylococcus aureus [17]): 0.391 µg/mL (≈ 1.18 µM); MIC (Staphylococcus aureus [18]): 0.391 µg/mL (≈ 1.18 µM); MIC (Staphylococcus aureus [19]): 0.195 µg/mL (≈ 0.589 µM); IC50 (V79-4): 58.5 µg/mL (≈ 177 µM)
CO/N=C1\CN(c2nc3c(cc2F)c(=O)c(C(=O)O)cn3C2CC2)CC1CN (stereo not drawn) [GEMIFLOXACIN]	0.098 (≈ 0.252 µM)	0.004 (≈ 0.0103 µM)	0.007 (≈ 0.018 µM)	13.5 (≈ 34.6 µM)	0.781 (≈ 2.01 µM)	0.391 (≈ 1 µM)	0.195 (≈ 0.501 µM)	0.004 (≈ 0.0103 µM)	1.56 (≈ 4.01 µM)	3.12 (≈ 8.03 µM)	0.781 (≈ 2.01 µM)	0.781 (≈ 2.01 µM)	0.781 (≈ 2.01 µM)	0.098 (≈ 0.252 µM)	0.049 (≈ 0.126 µM)	0.013 (≈ 0.0334 µM)	0.195 (≈ 0.501 µM)	0.025 (≈ 0.0642 µM)	0.025 (≈ 0.0642 µM)	0.025 (≈ 0.0642 µM)	half-life [1]: 2.12 h; AUC [2]: 25800 ng·h/mL; Tmax [3]: 1 h; Cmax [4]: 6630 ng/mL; MIC (Pseudomonas aeruginosa [6]): 6.25 µg/mL (≈ 16.1 µM); MIC (Staphylococcus aureus [16]): 0.049 µg/mL (≈ 0.126 µM); MIC (Staphylococcus aureus [17]): 0.098 µg/mL (≈ 0.252 µM); MIC (Staphylococcus aureus [18]): 0.098 µg/mL (≈ 0.252 µM); MIC (Staphylococcus aureus [19]): 0.025 µg/mL (≈ 0.0642 µM); IC50 (V79-4): 10.1 µg/mL (≈ 25.9 µM)
N[C@@H]1[C@H]2CN(c3nc4c(cc3F)c(=O)c(C(=O)O)cn4-c3ccc(F)cc3F)C[C@@H]12 [TROVAFLOXACIN]	–	–	–	11.2 (≈ 26.8 µM)	–	–	–	–	–	–	–	–	–	–	–	–	–	–	–	–	IC50 (V79-4): 3.77 µg/mL (≈ 9.05 µM)
